Where “and” joins values, the source holds several entries; their conditions need not be identical. Equal values may be shown once.
Tests used:
Mus musculus [1] = test: Compound was evaluated for anticonvulsant activity by maximal electroshock assay(MES) in mice after ip administration; 13-19; format: functional
Procedure, shortened: (§1)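 Male Hilltop ICR-derived mice (19-30 g), groups of 8-10, dosed ip with compound or aqueous vehicle. After 15 min pretreatment, a transcorneal 60-Hz, 50 mA shock was given for 0.2 s. Just before the shock, each mouse was tested on a horizontal wire (10 s). Quantal data were analysed by Litchfield-Wilcoxon to give ED50 with 95% confidence limits.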

Mus musculus [2] = test: Dose of compound causing a neurological deficit in 50% of mice after ip administration; 25-30; format: functional
Procedure, shortened: (§2)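 Traction test in male Hilltop ICR-derived mice (19-30 g, groups of 8-10) just before electroshock, 15 min after ip or 30 min after oral dosing. Mice placed on a 16-gauge, 65-cm copper wire 40 cm above the table; deficit scored as failure to stay on for 10 s. ND50 with 95% limits by Litchfield-Wilcoxon.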

Mus musculus [3] = test: Protective index is defined as ND50 (i.p.) divided by MES ED50(i.p.); format: functional
Procedure, shortened: (§3)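 Ratio of ND50 from the wire traction test to MES ED50, both measured by the same route (ip or oral) in the same animals. Quantal dose-response data for each were evaluated by Litchfield-Wilcoxon.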

Mus musculus [4] = test: Dose causing a neurological deficit in 50% of mice after ip administration.; format: functional; procedure, shortened: as §2
Mus musculus [5] = test: compound was evaluated for anticonvulsant activity by maximal electroshock assay(MES) in mice after ip administration.; format: functional
Procedure, shortened: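 Male Hilltop ICR-derived mice, 19-30 g, groups of 8-10, given compound or aqueous vehicle […] before transcorneal electroshock (50 mA, 60 Hz, 0.2 s). Shock delivered after the traction test. ED50 with 95% confidence limits estimated from quantal data by Litchfield-Wilcoxon.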

Mus musculus [6] = test: Compound was evaluated for anticonvulsant activity by maximal electroshock assay(MES) in mice after po administration; 34-89; format: functional
Procedure, shortened: (§4)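 Male Hilltop ICR-derived mice (19-30 g), groups of 8-10, given compound or aqueous vehicle orally. The transcorneal 60-Hz shock (50 mA, 0.2 s) followed a 30 min pretreatment and a wire-hang neurological check (10 s). ED50 and 95% confidence limits were obtained from quantal data by the Litchfield-Wilcoxon method.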

Mus musculus [7] = test: Dose of compound causing a neurological deficit in 50% of mice after ip administration; 20-35; format: functional; procedure, shortened: as §2
Mus musculus [8] = test: Dose causing a neurological deficit in 50% of mice following p.o. administration.; format: functional; procedure, shortened: as §2
Mus musculus [9] = test: Protective index defined as ND50 (p.o.) divided by MES ED50(op); format: functional; procedure, shortened: as §3
Mus musculus [10] = test: Dose of compound causing a neurological deficit in 50% of mice after ip administration; 71-111; format: functional; procedure, shortened: as §2
Mus musculus [11] = test: Compound was evaluated for anticonvulsant activity by maximal electroshock assay(MES) in mice after ip administration; 18-28; format: functional; procedure, shortened: as §1
Mus musculus [12] = test: Compound was evaluated for anticonvulsant activity by maximal electroshock assay(MES) in mice after ip administration; 38-55; format: functional; procedure, shortened: as §1
Mus musculus [13] = test: Dose of compound causing a neurological deficit in 50% of mice after ip administration; 71-93; format: functional; procedure, shortened: as §2
Mus musculus [14] = test: Compound was evaluated for anticonvulsant activity by maximal electroshock assay(MES) in mice after po administration; 55-103; format: functional; procedure, shortened: as §4
Mus musculus [15] = test: Compound was evaluated for anticonvulsant activity by maximal electroshock assay(MES) in mice after ip administration; 20-28; format: functional; procedure, shortened: as §1
[16] = Lethal dose was measured in mice after ip administration.; format: toxicity, organism-based; settings: mouse, in vivo
Procedure, shortened: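 Male Simonsen ICR-derived mice (16-24 g), groups of three, given compound ip in increasing doses within a behavioral screen. Deaths counted on day 5, and LD50 estimated from 5-day survival. Quantal data analysed by the Litchfield-Wilcoxon method.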

Mus musculus [17] = test: Compound was evaluated for anticonvulsant activity by maximal electroshock assay(MES) in mice after po administration; 29-53; format: functional; procedure, shortened: as §4
Mus musculus [18] = test: Compound was evaluated for anticonvulsant activity by maximal electroshock assay(MES) in mice after ip administration; 12-15; format: functional; procedure, shortened: as §1
Mus musculus [19] = test: Dose of compound causing a neurological deficit in 50% of mice after ip administration; 61-69; format: functional; procedure, shortened: as §2
Rattus norvegicus [20] = test: Compound was evaluated for anticonvulsant activity by maximal electroshock assay(MES) in rat after ip administration; 1.2-6.2; format: functional
Rattus norvegicus [21] = test: Dose of compound causing a neurological deficit in 50% of rat after ip administration; 35-83; format: functional
Procedure, shortened: (§5)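 Rats (Simonsen Sprague-Dawley-derived, 80-110 g, groups of 8-10) placed on a suspended 16-gauge, 65-cm copper wire just before electroshock. Deficit scored as inability to remain for 8 s. Pretreatment was 15 min ip or 30 min oral. Quantal data analysed by Litchfield-Wilcoxon to give ND50 with 95% limits.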

Mus musculus [22] = test: Compound was evaluated for anticonvulsant activity by maximal electroshock assay(MES) in mice after po administration; 55-105; format: functional; procedure, shortened: as §4
Mus musculus [23] = test: Dose of compound causing a neurological deficit in 50% of mice after ip administration; 53-96; format: functional; procedure, shortened: as §2
Mus musculus [24] = test: Compound was evaluated for anticonvulsant activity by maximal electroshock assay(MES) in mice after ip administration; 18-25; format: functional; procedure, shortened: as §1
Rattus norvegicus [25] = test: Compound was evaluated for anticonvulsant activity by maximal electroshock assay(MES) in rat after po administration; 31-105; format: functional
Procedure, shortened: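 Male Simonsen Sprague-Dawley-derived rats, 80-110 g, groups of 8-10, dosed with compound or aqueous vehicle; pretreatment 15 min after ip or 30 min after oral dosing. Transcorneal electroshock, 150 mA, 60 Hz, 0.2 s, given after the wire test. ED50 with 95% confidence limits from quantal data by Litchfield-Wilcoxon.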

Rattus norvegicus [26] = test: Dose of compound causing a neurological deficit in 50% of rat after po administration.; format: functional; procedure, shortened: as §5
Mus musculus [27] = test: Compound was evaluated for anticonvulsant activity by maximal electroshock assay(MES) in mice after po administration.; format: functional; procedure, shortened: as §4
Mus musculus [28] = test: Compound was evaluated for anticonvulsant activity by maximal electroshock assay(MES) in mice after ip administration; 20-42; format: functional; procedure, shortened: as §1
Mus musculus [29] = test: Compound was evaluated for anticonvulsant activity by maximal electroshock assay(MES) in mice after po administration; 69-90; format: functional; procedure, shortened: as §4
Mus musculus [30] = test: Compound was evaluated for anticonvulsant activity by maximal electroshock assay(MES) in mice after ip administration; 13-43; format: functional; procedure, shortened: as §1
Mus musculus [31] = test: Compound was evaluated for anticonvulsant activity by maximal electroshock assay(MES) in mice after ip administration; 62-102; format: functional; procedure, shortened: as §1

SMILES: CCCCOC(Cn1ccnc1)c1cccc2ccccc12 (stereo not drawn)
- ED50 (Mus musculus [1]): 16 mg/kg
- ND50 (Mus musculus [2]): 27 mg/kg
- PI (Mus musculus [3]): 1.7

SMILES: COC(Cn1ccnc1)(OC)c1ccc2ccccc2c1
- ND50 (Mus musculus [4]): >40 mg/kg
- ED50 (Mus musculus [5]): > 40 mg/kg

SMILES: CC1CCOC(Cn2ccnc2)(c2ccc3ccccc3c2)O1 (stereo not drawn)
- ED50 (Mus musculus [6]): 56 mg/kg
- ND50 (Mus musculus [7]): 26 mg/kg
- ND50 (Mus musculus [8]): >100 mg/kg
- PI (Mus musculus [9]): >1.8
- PI (Mus musculus [3]): 1.4

SMILES: CCC(=O)OC(Cn1ccnc1)c1ccc2ccccc2c1.Cl (stereo not drawn)
- ND50 (Mus musculus [10]): 83 mg/kg
- ED50 (Mus musculus [11]): 23 mg/kg
- PI (Mus musculus [3]): 3.6

SMILES: Cl.Clc1ccc(OC(Cn2ccnc2)c2ccc3ccccc3c2)cc1 (stereo not drawn)
- ED50 (Mus musculus [12]): 46 mg/kg
- ND50 (Mus musculus [13]): 82 mg/kg
- PI (Mus musculus [3]): 1.8

SMILES: Cc1ccc2cc(C(=O)Cn3ccnc3)ccc2c1.Cl
- ED50 (Mus musculus [14]): 76 mg/kg
- ND50 (Mus musculus [4]): >100 mg/kg
- ND50 (Mus musculus [8]): >150 mg/kg
- ED50 (Mus musculus [15]): 24 mg/kg
- LD50 [16]: > 100 mg/kg
- PI (Mus musculus [9]): >2
- PI (Mus musculus [3]): >4.3

SMILES: Br.CCc1ccc2cccc(C(=O)Cn3ccnc3)c2c1
- ED50 (Mus musculus [17]): 40 mg/kg
- ED50 (Mus musculus [18]): 13 mg/kg
- ND50 (Mus musculus [19]): 65 mg/kg
- ND50 (Mus musculus [8]): >100 mg/kg
- ED50 (Rattus norvegicus [20]): 3.1 mg/kg
- ND50 (Rattus norvegicus [21]): 53 mg/kg
- PI (Mus musculus [9]): >2.5

SMILES: Cc1ccc2cccc(C(=O)Cn3ccnc3)c2c1.Cl
- ED50 (Mus musculus [22]): 74 mg/kg
- ND50 (Mus musculus [23]): 73 mg/kg
- ND50 (Mus musculus [8]): >300 mg/kg
- ED50 (Mus musculus [24]): 22 mg/kg
- ED50 (Rattus norvegicus [25]): 52 mg/kg
- ND50 (Rattus norvegicus [26]): >100 mg/kg
- PI (Mus musculus [9]): >4.1 and >1.9
- PI (Mus musculus [3]): 3.3

SMILES: COc1ccc2cc(C(=O)Cn3ccnc3)ccc2c1.Cl
- ED50 (Mus musculus [27]): > 100 mg/kg
- ED50 (Mus musculus [28]): 31 mg/kg
- ND50 (Mus musculus [4]): >100 mg/kg
- ND50 (Mus musculus [8]): >100 mg/kg
- LD50 [16]: > 100 mg/kg
- PI (Mus musculus [3]): >3.3

SMILES: Cc1cc2ccc(C(=O)Cn3ccnc3)cc2cc1C.Cl
- ED50 (Mus musculus [29]): 78 mg/kg
- ED50 (Mus musculus [30]): 25 mg/kg
- ND50 (Mus musculus [4]): >100 mg/kg
- ND50 (Mus musculus [8]): >100 mg/kg
- PI (Mus musculus [9]): >1.3
- PI (Mus musculus [3]): >4

SMILES: COc1cc2cccc(C(=O)Cn3ccnc3)c2cc1OC.Cl
- ED50 (Mus musculus [31]): 79 mg/kg
- ND50 (Mus musculus [4]): >100 mg/kg
- PI (Mus musculus [3]): >1.3

From ChEMBL document CHEMBL1121883, “1-(Naphthylalkyl)-1H-imidazole derivatives, a new class of anticonvulsant agents” (J Med Chem, 1981)
